# RGS4 inh: RGS4 inhibitors, primary screen, cell-based, HEK293 M3R inducible RGS4, calcium flux | Regulator of G-protein signaling 4 (Homo sapiens), P49798 | Fluo-4 calcium flux; stronger effect = higher value; triggered by carbachol at its EC20 | B-score at 10 µM | 0.45% of 310,000 active;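 active = B-score, a plate-corrected calcium signal, over three deviations above library mean, with baseline fluorescence within five deviations of library mean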;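 also: RGS4 expression induced by doxycycline in cells with stable M3 receptor; B-score is computed from the integrated fluorescence ratio over baseline after carbachol; higher B-score means a larger calcium signal and so more RGS4 inhibition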
# RGS4 pot: RGS4 potentiators or activators, primary screen, cell-based, HEK293 M3R inducible RGS4, calcium flux; B-score at 10 µM; AID 463111, 2010; carbachol calcium flux Fluo4; stronger effect = lower value; 0.92% of 310,000 active;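 active = B-score of the integrated calcium signal more than 4 SD below the library mean, with starting fluorescence not abnormally high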;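 also: negative B-score means reduced calcium response which marks RGS4 activation or potentiation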
#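 Assay system: HEK293 FlpIn-TREx cells, stable M3R, doxycycline-inducible RGS4 / Probe or stimulus: carbachol, ECmax concentration / Times: overnight RGS4 induction, 30 min dye load 37 °C, 20 min compound RT / Signal: kinetic calcium fluorescence imaging with Fluo4-AM dye, 2 µM / Measure: Agonist-evoked peak-minus-minimum fluorescence over baseline, integrated ratio, B score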
# MrgX1 agonist: agonists of human MrgX1 receptor, primary screen, HEK293 cells, Fluo-4 calcium flux; Fluo-4 calcium fluorescence, agonist mode; stronger effect = higher value; B-score at 10 µM; 0.44% of 310,000 active;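 active = calcium response B-score plate-corrected fluorescence ratio at least 3 library SD, with starting fluorescence B-score inside 5 SD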
# Target sequence (Q96LB2 whole entry, looked up): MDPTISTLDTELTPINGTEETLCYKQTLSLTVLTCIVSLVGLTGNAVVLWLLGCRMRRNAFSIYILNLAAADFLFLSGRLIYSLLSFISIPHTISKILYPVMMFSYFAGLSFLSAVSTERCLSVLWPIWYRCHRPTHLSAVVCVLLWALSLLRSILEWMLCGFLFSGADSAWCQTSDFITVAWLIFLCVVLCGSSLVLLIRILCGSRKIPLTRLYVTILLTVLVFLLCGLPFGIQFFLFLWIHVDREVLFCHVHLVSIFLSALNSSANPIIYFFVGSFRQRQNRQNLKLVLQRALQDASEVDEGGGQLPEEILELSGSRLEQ
#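 Material: MrgX1-expressing HEK293 cells; input: 15,000 cells per well; doses: test compound given as first of three sequential additions; schedule: overnight plating before 1 h dye loading; technique: Fluo-4 NW calcium-flux fluorescence, kinetic read; evaluation: baseline-normalised fluorescence change ratio, B-scored; control set: plate-wise positive and negative controls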
# MrgX1 allo act: positive allosteric modulators of MrgX1, primary screen, HEK293 cells, Fluo-4 calcium flux; FDSS; stronger effect = higher value; B-score at 10 µM; 0.63% of 310,000 active;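 active = plate-corrected calcium response at least 3 library SD above typical, normal starting fluorescence, not activating the receptor alone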;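 also: compound read alongside a low EC10 to EC30 dose of BAM8-22 agonist; peak minus trough fluorescence over baseline measured at the second addition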
# MrgX1 antag: antagonists of human MrgX1 receptor, primary screen, HEK293 cells, Fluo-4 calcium flux; Mas-related G-protein coupled receptor member X1 (Homo sapiens), Q96LB2; BAM8-22 antagonism; stronger effect = lower value; B-score at 10 µM; 1.3% of 310,000 active; AID 588676, 2011;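 active = calcium-response B-score plate-corrected more than 3 library SD below zero, starting fluorescence within 5 deviations, no agonist response on first addition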;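 also: peak minus trough fluorescence over baseline after final BAM8-22 challenge near maximal dose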
# RGS4 activ val: reduced carbachol calcium response, RGS4-induced M3R cells, confirmation, RGS4 activator project, cell-based, HEK293 M3R/RGS4 inducible, calcium flux, duplicate. shares compounds with RGS4 pot. inhibition, % at 10 µM. carbachol calcium flux Fluo4. AID 602282, 2012. 89% of 1,100 active;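 active = inhibition above 3 SD of the buffer control wells, cut at about 41% in these data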;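 also: signal is the integrated peak-minus-minimum Fluo4 fluorescence over baseline ratio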
# M3R Ca counter: RGS4 activator counter-screen hit in non-induced cells | HEK293 M3R non-induced RGS4, Fluo4 calcium flux; after carbachol challenge at its EC90 | AID 602283 | shares compounds with RGS4 pot | inhibition, % at 10 µM | 82% of 1,100 active;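 active = inhibition exceeding 3 SD of buffer-only control wells, cut at about 26% in these data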;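 also: percent drop in integrated peak-minus-baseline over baseline Fluo4 ratio after carbachol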
# Starred values were filed as active, the others as inactive; i = inactive. Most compounds without a hit are left out; they make up all but 3.5% or so of the library.
SMILES,RGS4 inh,RGS4 pot,MrgX1 agonist,MrgX1 allo act,MrgX1 antag,others
COc1ccccc1-n1c(O)c(/C=N/N2CCCCC2)c(=O)n(-c2ccccc2OC)c1=S,i,i,i,i,i,
Cc1nn(Cc2ccccc2)c(C)c1C(=O)NCc1ccccc1,i,i,i,i,i,
Cc1ccccc1C(O)(Cc1ccccc1)C1CN2CCC1CC2 (stereo unspecified),i,-8.2*,i,i,i,RGS4 activ val=92*;M3R Ca counter=88*
OC(c1ccccc1)(c1ccc(Cl)cc1)C1CN2CCC1CC2 (stereo unspecified),i,-9.1*,i,i,i,RGS4 activ val=78*;M3R Ca counter=57*
CCOP(=S)(OCC)c1ccc(N(C)C)cc1,i,i,i,10*,i,
Cc1cc(Cl)ccc1C(=O)C1CCCN(C2CCSCC2)C1 (stereo unspecified),i,-10*,i,i,i,RGS4 activ val=90*;M3R Ca counter=69*
Cc1ccc(CC(=O)N2CCN(C)CC2)cc1,i,i,i,i,i,
CCCCCSc1cc(O)c(C(CNC)C(C)C)cc1OC (stereo unspecified),i,i,i,i,i,
O=C1CN(O)C(c2ccccc2)=c2cc(Cl)ccc2=N1,i,i,i,i,i,
Cc1ccc(C(O)(c2ccc(C)c(C)c2)C2CN3CCC2CC3)cc1C (stereo unspecified),i,i,i,i,i,
Fc1ccc(C(OCCN2CCCC2)c2ccc(F)cc2)cc1,i,-9.3*,i,i,i,RGS4 activ val=88*;M3R Ca counter=37*
O=c1cc(C(F)(F)F)c2cc3c4c(c2o1)CCCN4CCC3,i,-9.1*,i,i,i,RGS4 activ val=98*;M3R Ca counter=94*
Cc1c(C(=O)N2CCC3(CC2)OCCO3)sc2ncnc(N3CCc4ccccc4C3)c12,i,i,i,i,i,
OC(C#CCN1CCOCC1)(c1ccccc1)C1CCCC1 (stereo unspecified),i,-8.9*,i,i,i,RGS4 activ val=56*;M3R Ca counter=84*
Cc1ccc(C)c(NC(=S)NCCc2cnc[nH]2)c1,i,i,i,i,i,
CCOc1cccc(CNC2CN3CCC2CC3)c1 (stereo unspecified),i,i,i,i,i,
COc1ccc(CN2CCN(C(=O)Cc3ccccc3)CC2)cc1Br,i,i,i,i,i,
OC(CC#CCN1CCCCCC1)(c1ccccc1)C1CCCC1 (stereo unspecified),i,-7.7*,i,i,i,RGS4 activ val=93*;M3R Ca counter=95*
O=C(c1cccc(Cl)c1)C1CCCN(Cc2cccc3cnccc23)C1 (stereo unspecified),i,-7.6*,i,i,i,RGS4 activ val=52*;M3R Ca counter=84*
CC1(C(O)(C#CCN2CCCCC2)c2ccccc2)CCCC1 (stereo unspecified),i,-7.6*,i,i,i,RGS4 activ val=93*;M3R Ca counter=89*
CCCn1ncc(CN2CCCC(C(=O)c3cccc(OC)c3)C2)c1C (stereo unspecified),i,-9.1*,i,i,i,RGS4 activ val=91*;M3R Ca counter=70*
CCCCCc1nc2ccccc2c(=O)n1-c1ccc(Cl)cc1[N+](=O)[O-],i,i,i,i,i,
CN1CCN(CCC(C#N)(c2ccccc2)c2ccccc2)CC1,i,-7.7*,i,i,i,RGS4 activ val=94*;M3R Ca counter=92*
Cc1ccc2c(c1)CC1(CN2C)C(=O)NC(=O)N(c2ccccc2C)C1=O (stereo unspecified),i,i,i,i,-8.5*,
CN=C(SCC(=O)c1cccc(Cl)c1)c1c(O)n(C)c(=O)n(C)c1=O,i,i,i,i,i,
COc1ccc(OC)c(CN2CCN(C(=O)Cc3ccccc3)CC2)c1,i,i,i,i,i,
Clc1ccc(COC(Cn2ccnc2)c2ccc(Cl)cc2Cl)c(Cl)c1 (stereo unspecified),i,i,i,i,i,

# Screens (PubChem BioAssay)
